Results reported in ChEMBL document CHEMBL3593245 (J Med Chem, 2015).
Values after ≈ are worked out from the molar mass of the structure shown.

Legend:
[1] = target: T1, Rap guanine nucleotide exchange factor 4 (Mus musculus, UniProt Q9EQZ6); assay: Displacement of 8-NBD-cAMP from mouse recombinant EPAC2 by fluorescence assay
T1 sequence (Q9EQZ6 whole entry): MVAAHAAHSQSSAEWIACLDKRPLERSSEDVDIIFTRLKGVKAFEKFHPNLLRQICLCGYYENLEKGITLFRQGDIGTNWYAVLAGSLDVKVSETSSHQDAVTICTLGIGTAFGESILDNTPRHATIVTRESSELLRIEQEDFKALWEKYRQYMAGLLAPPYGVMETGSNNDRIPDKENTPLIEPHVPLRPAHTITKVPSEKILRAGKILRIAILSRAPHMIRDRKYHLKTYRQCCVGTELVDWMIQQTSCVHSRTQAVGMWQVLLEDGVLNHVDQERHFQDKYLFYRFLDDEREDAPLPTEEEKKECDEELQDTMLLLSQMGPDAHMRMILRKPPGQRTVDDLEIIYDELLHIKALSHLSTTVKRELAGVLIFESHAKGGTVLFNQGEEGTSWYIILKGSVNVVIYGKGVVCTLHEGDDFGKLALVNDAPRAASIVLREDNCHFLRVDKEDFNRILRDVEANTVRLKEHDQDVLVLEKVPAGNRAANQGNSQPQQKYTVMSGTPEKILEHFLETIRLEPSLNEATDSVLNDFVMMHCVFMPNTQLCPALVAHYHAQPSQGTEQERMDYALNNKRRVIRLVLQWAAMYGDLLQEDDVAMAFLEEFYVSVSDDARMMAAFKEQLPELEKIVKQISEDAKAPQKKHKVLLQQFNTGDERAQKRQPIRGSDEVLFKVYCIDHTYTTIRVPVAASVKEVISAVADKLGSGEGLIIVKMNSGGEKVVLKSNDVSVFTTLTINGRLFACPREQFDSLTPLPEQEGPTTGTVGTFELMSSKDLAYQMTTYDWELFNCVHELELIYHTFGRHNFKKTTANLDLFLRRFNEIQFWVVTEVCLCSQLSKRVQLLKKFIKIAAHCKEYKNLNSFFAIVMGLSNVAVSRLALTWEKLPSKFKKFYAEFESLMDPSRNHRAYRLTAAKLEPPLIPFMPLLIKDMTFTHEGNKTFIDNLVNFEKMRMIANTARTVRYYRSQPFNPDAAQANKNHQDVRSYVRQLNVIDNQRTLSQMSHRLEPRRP

[2] = target: T2, Rap guanine nucleotide exchange factor 4 (Mus musculus) (UniProt Q9EQZ6); assay: Ratio of cAMP IC50 to compound IC50 for displacement of 8-NBD-cAMP from mouse recombinant EPAC2 by fluorescence assay
T2 sequence (whole entry): T1 sequence (Q9EQZ6 whole entry)

[3] = […] solubility of the compound in water after 24 hrs by HPLC analysis; assay type: physicochemical; settings: for solubility: buffer, 24 h
[4] = […] solubility of the compound in ethanol after 24 hrs by HPLC analysis; assay type: physicochemical
Method in brief: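 10–15 mg of solid added to 0.1–0.6 mL ethanol, shaken 24 h at 25 °C, then centrifuged and filtered. Supernatant (5 μL) injected on C18 reverse-phase HPLC with UV detection at 270 and 254 nm. Quantified by one-point calibration against standards of known concentration.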

[5] = target: T3, Rap guanine nucleotide exchange factor 3 (Homo sapiens, UniProt O95398); assay: Antagonist activity at human recombinant EPAC1 assessed as inhibition of Rap1b-bGDP exchange activity
T3 sequence (O95398 whole entry): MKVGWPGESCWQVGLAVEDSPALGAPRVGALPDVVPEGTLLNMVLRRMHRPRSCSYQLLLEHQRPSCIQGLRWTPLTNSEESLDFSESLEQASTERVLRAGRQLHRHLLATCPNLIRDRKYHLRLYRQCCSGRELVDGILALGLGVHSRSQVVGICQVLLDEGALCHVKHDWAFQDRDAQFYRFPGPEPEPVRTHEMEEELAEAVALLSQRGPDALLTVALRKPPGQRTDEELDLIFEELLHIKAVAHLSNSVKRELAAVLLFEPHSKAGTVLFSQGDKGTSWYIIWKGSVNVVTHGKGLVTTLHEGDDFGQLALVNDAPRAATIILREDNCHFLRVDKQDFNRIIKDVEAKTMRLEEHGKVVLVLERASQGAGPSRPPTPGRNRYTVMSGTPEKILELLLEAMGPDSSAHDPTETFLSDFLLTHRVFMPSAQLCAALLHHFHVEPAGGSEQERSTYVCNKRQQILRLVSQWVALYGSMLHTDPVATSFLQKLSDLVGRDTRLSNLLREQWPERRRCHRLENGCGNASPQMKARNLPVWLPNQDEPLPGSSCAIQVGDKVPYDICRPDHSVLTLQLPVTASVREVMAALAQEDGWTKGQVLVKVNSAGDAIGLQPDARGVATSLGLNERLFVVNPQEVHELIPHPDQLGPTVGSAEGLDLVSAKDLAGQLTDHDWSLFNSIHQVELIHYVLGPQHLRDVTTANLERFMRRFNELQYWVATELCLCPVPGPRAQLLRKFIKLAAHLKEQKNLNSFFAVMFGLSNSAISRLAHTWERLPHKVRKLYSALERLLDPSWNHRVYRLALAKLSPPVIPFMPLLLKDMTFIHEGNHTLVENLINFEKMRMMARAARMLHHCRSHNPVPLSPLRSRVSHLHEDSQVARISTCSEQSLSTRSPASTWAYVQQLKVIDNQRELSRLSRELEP

[6] = target: T3, Rap guanine nucleotide exchange factor 3; assay: Antagonist activity at EPAC1 (unknown origin) assessed as cAMP-induced guanine nucleotide exchange factor activity

Row | SMILES | IC50 [1] | Ratio IC50 [2] | IC50 [5] | IC50 ([1]; read-out: IC50) | other results
1 | CC(C)(C)c1cc(C(=O)Nc2cccc(Cl)c2)no1 | Not Active |  |  |  | 
2 | CC(C)(C)c1cc(C(=O)/C(C#N)=N/Nc2cc(Cl)ccc2Cl)no1 |  | 4.4 |  |  | 
3 | N#C/C(=N\Nc1cc(Cl)c(Cl)c(Cl)c1)C(=O)c1cc(C2CCCCC2)on1 |  |  | 4 µM |  | solubility [3]: 0.0237 mM (≈ 10.1 µg/mL); solubility at 24 h [4]: 8.5 mM (≈ 3620 µg/mL)
4 | CC(C)(C)c1cc(C(=O)/C(C#N)=N/Nc2cccc(Cl)c2Cl)no1 |  | 0.9 |  |  | 
5 | CC(C)(C)c1cc(C(=O)/C(C#N)=N/Nc2cccc(CO)c2)no1 | Not Active |  |  |  | 
6 | COc1cccc(N/N=C(\C#N)C(=O)c2cc(C(C)(C)C)on2)c1 | Not Active |  |  |  | 
7 | CC(C)(C)c1cc(C(=O)/C(C#N)=N/Nc2cc(C(F)(F)F)cc(C(F)(F)F)c2)no1 |  |  | 5.7 µM | 6.4 µM | solubility [3]: 0.968 mM (≈ 418 µg/mL); solubility at 24 h [4]: > 347 mM
8 | CC(C)(C)c1cc(C(=O)/C(C#N)=N/Nc2cc(F)cc(Cl)c2)no1 |  | 12.8 | 11.6 µM | 2.5 µM | 
9 | N#C/C(=N\Nc1cc(Cl)cc(Cl)c1)C(=O)c1cc(C2CCCCC2)on1 |  |  | 2.6 µM |  | 
10 | CC(C)(C)c1cc(C(=O)/C(C#N)=N/Nc2ccc(Cl)c(Cl)c2)no1 |  | 10.7 |  |  | 
11 | CC(C)(C)c1cc(NC(=O)c2cccc(Cl)c2)no1 | Not Active |  |  |  | 
12 | CC(C)(C)c1cc(C(=O)/C(C#N)=N/Nc2ccc(Cl)c(C(F)(F)F)c2)no1 |  |  | 9.7 µM |  | 
13 | CC(C)(C)c1cc(C(=O)/C(C#N)=N/Nc2cc(F)cc(F)c2)no1 |  | 6 |  | 5.3 µM | 
14 | CC(C)(C)c1cc(C(=O)/C(C#N)=N/Nc2ccc(F)c(Cl)c2)no1 |  | 11.9 | 7.8 µM | 2.7 µM | solubility [3]: 0.2368 mM (≈ 82.6 µg/mL); solubility at 24 h [4]: 23.5 mM (≈ 8200 µg/mL)
15 | N#C/C(=N\Nc1cc(Cl)c(Cl)c(Cl)c1)C(=O)c1cc(-c2ccccc2)on1 | Not Active |  |  |  | 
16 | CC(C)(C)c1cc(-c2n[nH]c(N)c2/N=N/c2cccc(Cl)c2)no1 | Not Active |  |  |  | 
17 | CC(C)(C)c1cc(C(=O)/C(C#N)=N/Nc2ccccc2Cl)no1 |  | 1.1 |  |  | 
18 | N#C/C(=N\Nc1cc(Cl)c(Cl)c(Cl)c1)C(=O)c1cc(C2CC2)on1 |  |  | 4.1 µM |  | 
19 | CC(C)(C)c1cc(C(=O)/C(C#N)=N/Nc2cc(Cl)cc(C(F)(F)F)c2)no1 |  |  | 5.7 µM | 1.6 µM | solubility at 24 h [4]: 36.6 mM (≈ 14600 µg/mL)
20 | CC(C)(C)c1cc(C(=O)N/N=C/c2cccc(Cl)c2)no1 | Not Active |  |  |  | 

Row | SMILES | IC50 [1] | Ratio IC50 [2] | IC50 [5] | IC50 ([1]; read-out: IC50) | other results
21 | CC(C)(C)c1cc(NC(=O)/C(C#N)=N/Nc2cccc(Cl)c2)no1 | Not Active |  |  |  | 
22 | CC(C)(C)c1cc(C(=O)/C(C#N)=N/Nc2cccc([N+](=O)[O-])c2)no1 |  | 1 |  | 31.3 µM | 
23 | CC(C)(C)c1cc(C(=O)/C(C#N)=N/Nc2cccc(C#N)c2)no1 |  |  |  | 67.8 µM | 
24 | CC(C)(C)c1cc(C(=O)/C(C#N)=N/Nc2ccc(Cl)c(F)c2)no1 |  | 7.4 |  | 4.3 µM | 
25 | Cc1cc(NC(=O)/C(C#N)=N/Nc2cccc(Cl)c2)no1 | Not Active |  |  |  | 
26 | N#C/C(=N\Nc1cccc(Cl)c1)C(=O)c1cc(C2CCCCC2)on1 |  | 2.8 |  | 11.3 µM | 
27 | CC(C)(C)c1cc(C(=O)/C(C#N)=N/Nc2ccccc2)no1 |  | 0.5 |  |  | 
28 | CC(=O)c1cccc(N/N=C(\C#N)C(=O)c2cc(C(C)(C)C)on2)c1 | Not Active |  |  |  | 
29 | N#C/C(=N\Nc1cccc(Cl)c1)C(=O)c1cc(C2CC2)on1 |  |  |  | 60 µM | 
30 | CC(C)(C)c1cc(C(=O)/C(C#N)=N/Nc2cccc(Cl)c2)no1 |  |  | 10.8 µM |  | solubility at 24 h ([3]; water): 0.018 mM (≈ 5.95 µg/mL); IC50 [6]: 10.8 µM; solubility at 24 h [4]: 45.3 mM (≈ 15000 µg/mL)
31 | CC(C)(C)c1cc(C(=O)/C(C#N)=N/Nc2cc(Cl)c(Cl)c(Cl)c2)no1 |  |  | 2.4 µM | 0.9 µM | solubility [3]: 0.0318 mM (≈ 12.7 µg/mL); solubility at 24 h [4]: 10.9 mM (≈ 4360 µg/mL)
32 | CC(C)(C)c1cc(C(=O)/C(C#N)=N/Nc2cc(F)c(F)c(F)c2)no1 |  |  | 8.9 µM |  | solubility [3]: 0.216 mM (≈ 75.7 µg/mL); solubility at 24 h [4]: 81.6 mM (≈ 28600 µg/mL)
33 | CC(C)(C)c1cc(C(=O)/C(C#N)=N/Nc2cc(Cl)cc(Cl)c2)no1 |  | 16.8 |  |  | 
34 | Cc1cc(C(=O)/C(C#N)=N/Nc2cccc(Cl)c2)no1 | Not Active |  |  |  | 
35 | CC(C)(C)c1cc(C(=O)/C(C#N)=N/Nc2ccc(C(F)(F)F)c(Cl)c2)no1 |  |  | 4.3 µM |  | 
36 | N#C/C(=N\Nc1cccc(Cl)c1)C(=O)c1cc(-c2ccccc2)on1 | Not Active |  |  |  | 
37 | CC(C)(C)c1cc(NC(=O)Nc2cccc(Cl)c2)no1 | Not Active |  |  |  | 
38 | CC(C)(C)c1cc(C(=O)/C(C#N)=N/Nc2ccc(Cl)cc2)no1 |  | 1.2 |  |  | 
39 | CCOC(=O)c1cccc(N/N=C(\C#N)C(=O)c2cc(C(C)(C)C)on2)c1 |  |  |  | 71.4 µM | 
